The term IC50 denotes the concentration that inhibits the measured activity by half. By EC50 is commonly meant the concentration giving half of the maximal effect. Usually inhibition stands for the percentage by which the read-out fell short of the control.

Activity calls are given as the source filed them. The rule behind the calls is not given here.

Here are results for ten molecules from ChEMBL document CHEMBL2016469, “Synthesis and evaluation of 1-(substituted)-3-prop-2-ynylureas as antiangiogenic agents” (Bioorg Med Chem Lett, 2012).

The test system of data set [1] is HUVEC. The data set is described as follows: Ratio of IC50 for cytotoxicity in HUVEC to EC50 for antiangiogenic activity in HUVEC. It counts as functional, Homo sapiens. The method in brief: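 Ratio of HUVEC cytotoxic IC50 (MTT) to antiangiogenic ED50 from the HUVEC tube-formation assay.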
Data set [2] in a line: Cytotoxicity against human EAhy926 cells after 48 hrs by MTT assay. The following applies: EA.hy 926, 48 h. Type of data set: functional, cell-based.
For data set [3], the system named is HUVEC. The data set is described as follows: Antiangiogenic activity in HUVEC assessed as suppression of tube formation after 24 hrs by hematoxylin staining analysis. The settings on record: Homo sapiens. Type of data set: functional, cell-based.
For data set [4], the system named is HUVEC. The data set is described as follows: Cytotoxicity against HUVEC after 48 hrs by MTT assay. Type of data set: cell-based. The following applies: Homo sapiens. The method in brief:
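MTT assay. HeLa and MCF-7 were tested at 1 and 100 μM. HUVEC cytotoxicity was measured the same way as for HeLa and MCF-7, to define non-cytotoxic doses for the tube-formation work. IC50 values taken as means of three independent experiments.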
In general terms: Tetrazolium assays rely on reduction of a dye to a coloured formazan, in cell work by metabolically active cells.

In data set [5] the test system is HUVEC. Kind of data set: Antiangiogenic activity in HUVEC assessed as suppression of tube formation at 6.25 uM after 24 hrs by hematoxylin staining analysis. It counts as functional. The following applies: Homo sapiens.
For data set [6], the target named is Fibroblast growth factor receptor 1 (Homo sapiens) (UniProt P11362). Kind of data set: Inhibition of human recombinant FGFR1 expressed in insect cells using Ulight-CAGAGAIETDKEYYTVKD as substrate at 1 uM after 60 mins by fluorescence assay. The method, boiled down: (§1)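 In vitro kinase assay against FGFR1, PDGFRβ or VEGFR2 with test compound at 1 μM. Read-out is the level of phosphorylation of a tyrosine kinase-specific ligand peptide substrate.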

The test system of data set [7] is HeLa. Kind of data set: Cytotoxicity against human HeLa cells after 48 hrs by MTT assay. Type of data set: functional, cell-based.
Data set [8] has as its system MCF7. Kind of data set: Cytotoxicity against human MCF7 cells after 48 hrs by MTT assay. It counts as functional, cell-based. The settings on record: MCF7, 48 h.
Data set [9] concerns the target Vascular endothelial growth factor receptor 2 (Homo sapiens) (UniProt P35968). The data set is described as follows: Inhibition of human recombinant VEGFR2 expressed in insect cells using Ulight-CAGAGAIETDKEYYTVKD as substrate at 1 uM after 60 mins by fluorescence assay. The method, boiled down: as §1
Data set [10] relates to A-431. Kind of data set: Cytotoxicity against human A431 cells over expressing EGFR after 48 hrs by MTT assay. The settings on record: A-431, 48 h. Type of data set: functional, cell-based.
Data set [11] concerns MCF7. Kind of data set: Cytotoxicity against human MCF7 cells at 100 uM after 48 hrs by MTT assay. Type of data set: functional. The following applies: MCF7, 48 h, read-out: GI. The method, boiled down:
(§2)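 MTT cytotoxicity screen against HeLa or MCF-7 cells at a single test concentration of 100 μM (screen also included 1 μM).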

Data set [12] deals with Platelet-derived growth factor receptor beta (Homo sapiens) (UniProt P09619). The data set is described as follows: Inhibition of human recombinant PDGFR-beta expressed in insect cells using Ulight-Poly GAT[EAY(1:1:1)]n as substrate at 1 uM after 60 mins by fluorescence assay. The method, boiled down: as §1
In data set [13] the test system is HeLa. Kind of data set: Cytotoxicity against human HeLa cells at 100 uM after 48 hrs by MTT assay. It counts as functional. The settings on record: read-out: GI. The method in brief: as §2
In data set [14] the test system is HUVEC. Kind of data set: Antiangiogenic activity in HUVEC assessed as suppression of tube formation at 25 nM after 24 hrs by hematoxylin staining analysis. It counts as functional. The settings on record: Homo sapiens.
Data set [15] relates to K562. The data set is described as follows: Cytotoxicity against human K562 cells. Type of data set: functional, cell-based.
Data set [16] relates to HUVEC. The data set is described as follows: Angiogenic activity in HUVEC assessed as induction of tube formation at 12.5 nM after 24 hrs by hematoxylin staining analysis. Type of data set: functional, cell-based. The settings on record: Homo sapiens.
Data set [17] concerns HUVEC. Kind of data set: Cytotoxicity against HUVEC at 12.5 nM after 48 hrs by MTT assay. Type of data set: cell-based. The following applies: human, 0.0125 µM.
Data set [18] concerns MDA-MB-231. The data set is described as follows: Cytotoxicity against human MDA-MB-231 cells. Type of data set: functional, cell-based.
The mark [19] stands for this setting: Homo sapiens, HeLa, 48 h, read-out: IC50.

Chain of Vascular endothelial growth factor receptor 2 (Homo sapiens) (P35968 whole entry): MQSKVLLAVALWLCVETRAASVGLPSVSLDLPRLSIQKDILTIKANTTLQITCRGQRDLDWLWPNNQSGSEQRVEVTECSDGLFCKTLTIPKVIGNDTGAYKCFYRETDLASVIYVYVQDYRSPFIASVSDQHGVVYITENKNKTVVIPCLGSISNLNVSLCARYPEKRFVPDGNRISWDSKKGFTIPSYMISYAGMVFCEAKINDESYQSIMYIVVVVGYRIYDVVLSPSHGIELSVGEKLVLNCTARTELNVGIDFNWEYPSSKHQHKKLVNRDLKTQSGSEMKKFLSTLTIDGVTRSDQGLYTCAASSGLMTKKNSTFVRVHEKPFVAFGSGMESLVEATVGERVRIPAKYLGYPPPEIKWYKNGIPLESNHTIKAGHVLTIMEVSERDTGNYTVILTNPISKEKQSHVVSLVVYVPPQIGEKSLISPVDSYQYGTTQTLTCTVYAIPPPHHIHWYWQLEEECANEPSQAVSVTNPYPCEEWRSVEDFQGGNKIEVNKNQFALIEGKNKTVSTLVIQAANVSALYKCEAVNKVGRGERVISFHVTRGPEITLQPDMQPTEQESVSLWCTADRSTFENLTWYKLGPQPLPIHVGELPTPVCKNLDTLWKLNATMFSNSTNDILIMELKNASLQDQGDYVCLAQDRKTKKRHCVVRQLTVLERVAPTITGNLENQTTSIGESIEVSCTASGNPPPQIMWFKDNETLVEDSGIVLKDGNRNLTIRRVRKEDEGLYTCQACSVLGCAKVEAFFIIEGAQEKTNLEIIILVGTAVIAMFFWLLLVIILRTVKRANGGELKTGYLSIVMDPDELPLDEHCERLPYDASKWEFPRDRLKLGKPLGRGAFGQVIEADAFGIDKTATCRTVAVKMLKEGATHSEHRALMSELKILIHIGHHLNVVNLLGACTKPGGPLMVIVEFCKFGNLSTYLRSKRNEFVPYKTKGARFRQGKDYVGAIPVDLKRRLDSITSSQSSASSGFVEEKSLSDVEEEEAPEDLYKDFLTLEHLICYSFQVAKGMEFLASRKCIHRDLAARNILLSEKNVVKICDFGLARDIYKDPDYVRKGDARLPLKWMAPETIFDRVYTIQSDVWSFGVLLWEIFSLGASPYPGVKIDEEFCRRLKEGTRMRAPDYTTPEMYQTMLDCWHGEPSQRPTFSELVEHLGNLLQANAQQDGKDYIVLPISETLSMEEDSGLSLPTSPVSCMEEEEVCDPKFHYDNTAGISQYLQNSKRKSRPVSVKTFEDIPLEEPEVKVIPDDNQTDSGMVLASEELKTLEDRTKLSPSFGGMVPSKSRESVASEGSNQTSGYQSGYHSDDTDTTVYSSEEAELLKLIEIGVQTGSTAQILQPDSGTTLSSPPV
Chain of Fibroblast growth factor receptor 1 (Homo sapiens) (P11362 22-822 limits assumed): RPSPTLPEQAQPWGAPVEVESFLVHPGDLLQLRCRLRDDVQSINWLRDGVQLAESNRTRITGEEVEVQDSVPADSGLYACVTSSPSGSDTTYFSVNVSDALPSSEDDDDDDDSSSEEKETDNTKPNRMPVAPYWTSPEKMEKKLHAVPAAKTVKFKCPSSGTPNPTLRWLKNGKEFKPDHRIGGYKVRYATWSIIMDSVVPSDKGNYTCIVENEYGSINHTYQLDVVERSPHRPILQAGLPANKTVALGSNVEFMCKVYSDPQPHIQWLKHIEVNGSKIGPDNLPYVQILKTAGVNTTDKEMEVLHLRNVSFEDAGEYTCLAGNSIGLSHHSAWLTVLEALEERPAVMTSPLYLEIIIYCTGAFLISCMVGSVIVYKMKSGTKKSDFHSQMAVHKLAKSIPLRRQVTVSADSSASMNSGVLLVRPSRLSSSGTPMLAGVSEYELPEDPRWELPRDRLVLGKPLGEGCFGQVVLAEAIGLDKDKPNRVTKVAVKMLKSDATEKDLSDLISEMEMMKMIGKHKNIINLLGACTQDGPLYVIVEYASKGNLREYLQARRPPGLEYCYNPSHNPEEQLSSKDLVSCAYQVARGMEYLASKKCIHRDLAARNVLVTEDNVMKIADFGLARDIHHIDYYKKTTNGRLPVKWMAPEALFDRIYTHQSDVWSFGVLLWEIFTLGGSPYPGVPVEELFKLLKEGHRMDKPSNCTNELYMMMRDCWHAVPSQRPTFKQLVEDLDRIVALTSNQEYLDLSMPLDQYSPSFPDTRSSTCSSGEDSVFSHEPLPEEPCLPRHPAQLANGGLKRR
Chain of Platelet-derived growth factor receptor beta (Homo sapiens) (P09619 whole entry): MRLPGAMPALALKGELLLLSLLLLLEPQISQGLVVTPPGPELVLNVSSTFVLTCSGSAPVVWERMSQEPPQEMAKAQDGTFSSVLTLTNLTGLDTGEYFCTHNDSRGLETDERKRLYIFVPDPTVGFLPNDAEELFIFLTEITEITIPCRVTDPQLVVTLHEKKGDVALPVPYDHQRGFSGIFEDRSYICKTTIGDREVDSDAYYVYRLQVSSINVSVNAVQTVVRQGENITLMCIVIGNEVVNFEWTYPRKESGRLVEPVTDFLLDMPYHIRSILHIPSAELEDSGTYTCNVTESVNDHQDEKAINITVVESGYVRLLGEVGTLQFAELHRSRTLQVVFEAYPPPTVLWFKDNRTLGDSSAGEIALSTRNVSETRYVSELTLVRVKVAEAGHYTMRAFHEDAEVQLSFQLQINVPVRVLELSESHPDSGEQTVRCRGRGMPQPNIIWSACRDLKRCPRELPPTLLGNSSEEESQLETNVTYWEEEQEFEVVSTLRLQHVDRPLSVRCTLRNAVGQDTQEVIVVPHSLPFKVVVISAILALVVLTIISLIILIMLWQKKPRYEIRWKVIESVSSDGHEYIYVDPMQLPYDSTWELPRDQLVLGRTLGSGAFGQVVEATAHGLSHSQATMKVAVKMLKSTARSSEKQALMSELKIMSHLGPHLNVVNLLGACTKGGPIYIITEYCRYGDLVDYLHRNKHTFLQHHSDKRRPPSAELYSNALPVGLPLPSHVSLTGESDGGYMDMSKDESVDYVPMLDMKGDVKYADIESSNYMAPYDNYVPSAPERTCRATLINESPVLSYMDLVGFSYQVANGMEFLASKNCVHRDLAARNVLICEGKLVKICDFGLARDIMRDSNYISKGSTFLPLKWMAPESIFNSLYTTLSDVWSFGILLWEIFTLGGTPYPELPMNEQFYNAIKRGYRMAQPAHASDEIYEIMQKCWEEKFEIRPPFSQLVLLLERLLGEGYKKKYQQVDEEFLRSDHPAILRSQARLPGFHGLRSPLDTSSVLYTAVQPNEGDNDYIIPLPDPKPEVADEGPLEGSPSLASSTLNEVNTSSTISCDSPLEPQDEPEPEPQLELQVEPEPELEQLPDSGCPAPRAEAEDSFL

As to `C#CCNC(=O)Nc1cccc(COc2ccc(C(=O)OC)cc2)c1`, the Ratio in data set [1] was 6. Moreover, the concentration for half-maximal inhibition (IC50) in data set [2] was 78.2 µM; in [4], 100 µM; in data set [7] (setting [19]) it was 12.3 µM; in data set [8], 74.9 µM; in data set [10], 0.215 µM. Besides, in data set [3], the concentration giving a half-maximal response (EC50) was found to be 17.5 µM. The inhibition at 6.25 µM in data set [5] came to 46.5%. Moreover, the inhibition result in data set [6] and in [9] was “inactive” throughout.
As for `C#CCNC(=O)Nc1cccc(CCl)c1`, the Ratio in data set [1] amounted to 77. The results for the inhibition of growth at 100 µM in [11] and in data set [13] were 85.2% and 86.9%, respectively. Also, the IC50 was found to be 10.5 µM in data set [2]; 20 µM in [4]; 1.55 µM in data set [7] (setting [19]); 1.48 µM in data set [8]; 0.036 µM in [10]. The EC50 in data set [3] was found to be 0.26 µM. The inhibition result in [12] was “Active”. For the same molecule, the inhibition result in [6] and in [9] was “inactive” each time. For the same molecule, in [14], the inhibition at 0.025 µM was 21.2%.
Regarding `COc1ccc(N(C(=O)N(C)C)c2nnc(-c3ccccc3)s2)cc1OC`, in [15], the IC50 came to 3 µM.
`C#CCNC(=O)Nc1cccc(CNCc2ccc(OC(F)(F)F)cc2)c1`: the figures for the IC50 in data set [7] (setting [19]) and in data set [8] were 339 µM and 283 µM, respectively.
`C#Cc1cccc(Nc2ncnc3cc(OCCOC)c(OCCOC)cc23)c1` [ERLOTINIB]: the concentration for half-maximal inhibition (IC50) in [10] was determined as 0.055 µM.
`C#CCNC(=O)Nc1cccc(CNCc2ccccc2)c1`: the outcome in [16] was Active. The IC50 in data set [2] was 192 µM; in [4], 50 µM; in [7] (hela), “Not Active”; in data set [8], 343 µM; in data set [10], 0.318 µM. The Activity result in [17] is on record as “Non-toxic”.
Take `C#CCNC(=O)Nc1cccc(CNCc2ccc(OC)cc2)c1`: the results for the half-maximal inhibitory concentration (IC50) in data set [7] (setting [19]) and in [8] were 392 µM and 195 µM, respectively.
In the same order, the values of `C#CCNC(=O)Nc1cccc(CNCc2ccc(C)cc2)c1` are 329 µM and 49.9 µM.
`CNC(=O)c1cc(Oc2ccc(NC(=O)Nc3ccc(Cl)c(C(F)(F)F)c3)cc2)ccn1` [SORAFENIB] registered a concentration for half-maximal inhibition (IC50) in data set [18] of 2.5 µM.
Regarding `COc1cccc2c1C(=O)c1c(O)c3c(c(O)c1C2=O)C[C@@](O)(C(=O)CO)C[C@@H]3O[C@H]1C[C@H](N)[C@H](O)[C@H](C)O1` [DOXORUBICIN], the half-maximal inhibitory concentration (IC50) in data set [7] (setting [19]) came out at 0.19 µM.
